Measured values as given in ChEMBL document CHEMBL2057177, “Analogues of fenarimol are potent inhibitors of Trypanosoma cruzi and are efficacious in a murine model of Chagas disease” (J Med Chem, 2012).
pIC50: −log10 of the molar value. Converted amounts (≈) assume the structure as drawn. The source made the active and inactive calls. The calls are words filed in the database; no cut-off is given here.

Experiments:
Trypanosoma cruzi [1] = assay: Antitrypanosomal activity against trypomastigotes of Trypanosoma cruzi Tulahuen infected immunosuppressed Swiss mouse assessed as level of parasite in blood at 50 mg/kg, po administered after 2 cycles of immunosuppression qd for 10 days; type: functional, organism-based; parameters: dose 50 mg/kg
Trypanosoma cruzi [2] = assay: Antitrypanosomal activity against trypomastigotes of Trypanosoma cruzi Tulahuen infected in Swiss mouse model of chagas disease assessed as decrease in parasite level in blood at 50 mg/kg, po administered 8 day after post infection qd for 10 days; type: functional, organism-based; parameters: dose 50 mg/kg
[3] = Apparent volume of distribution at steady state in Sprague-Dawley rat at 5.2 mg/kg, iv; type: ADME, organism-based; parameters: dose 5.2 mg/kg, route intravenous; conditions: in vivo, read-out: Vdss(app)
Summary of the method: (§1)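 Overnight-fasted male Sprague–Dawley rats (272–320 g), n = 2 per route. IV dose given as a 10 min jugular infusion in aqueous solution; oral dose by gavage as aqueous suspension. Arterial blood taken via carotid cannula up to 24 h. Plasma measured by LC-MS after acetonitrile precipitation. Noncompartmental analysis. Blood clearance = plasma clearance divided by in vitro blood/plasma ratio. Bioavailability from mean dose-normalised AUC0–inf, oral versus IV.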

CYP3A4/5 [4] = target: T1, CYP3A4/5 (Homo sapiens, UniProt P08684+P20815); assay: Inhibition of CYP3A4/5 in human liver microsomes; type: ADME, Microsome
Trypanosoma cruzi [5] = assay: Antitrypanosomal activity against trypomastigotes of Trypanosoma cruzi Tulahuen infected in Swiss mouse model of chagas disease assessed as decrease in parasite level in blood at 50 mg/kg, po administered 8 day after post infection qd for 10 days measured on day 21; type: functional, organism-based; parameters: dose 50 mg/kg
[6] = Elimination half life in Sprague-Dawley rat at 5.2 mg/kg, iv; type: ADME, organism-based; parameters: dose 5.2 mg/kg, route intravenous; conditions: in vivo, read-out: beta t1/2 (converted); summary of the method: as §1
Trypanosoma cruzi [7] = assay: Antitrypanosomal activity against trypomastigotes of Trypanosoma cruzi Tulahuen infected in Swiss mouse model of chagas disease assessed as decrease in parasite level in blood at 20 mg/kg, po administered 8 day after post infection qd for 20 days; type: functional; parameters: scale not given: the % may be the effect or the level left
Summary of the method: (§2)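 Female outbred Swiss mice, about 8 weeks old, infected ip with Tulahuén parasites; five mice per group. Daily dosing starts day 8 post-infection. Oral doses given by gavage in HPMC vehicle (0.5% HPMC, 0.4% Tween 80, 0.5% benzyl alcohol); ip doses in PBS with 0.4% Tween 80 and 10% PEG400. Tail-prick blood taken days 8, 9, 12, 14, 16, 19 and 27 post-infection, red cells lysed, and live trypomastigotes counted by hemocytometer. % efficacy = (vehicle mean − treated mean)/vehicle mean × 100. Survival recorded as surviving/infected-and-treated.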

Trypanosoma cruzi [8] = assay: Antitrypanosomal activity against trypomastigotes of Trypanosoma cruzi Tulahuen infected immunosuppressed Swiss mouse assessed as level of parasite in blood at 100 mg/kg, po administered 8 day after post infection qd for 20 days measured after 3 cycles of immunosuppression; type: functional, organism-based; parameters: dose 100 mg/kg
[9] = Blood Clearance in Sprague-Dawley rat at 5.2 mg/kg, iv; type: ADME, organism-based; parameters: dose 5.2 mg/kg, route intravenous; conditions: whole blood; summary of the method: as §1
[10] = Oral bioavailability in Sprague-Dawley rat at 17.6 mg/kg; type: ADME, organism-based; conditions: in vivo; summary of the method: as §1
Trypanosoma cruzi [11] = assay: Antitrypanosomal activity against trypomastigotes of Trypanosoma cruzi Tulahuen infected immunosuppressed Swiss mouse assessed as level of parasite in blood at 20 mg/kg, po administered 8 day after post infection qd for 20 days measured after 3 cycles of immunosuppression; type: functional, organism-based; parameters: dose 20 mg/kg
[12] = Kinetic solubility of the compound at pH 6.5 by nephelometric analysis; type: physicochemical; conditions: buffer, read-out: Kinetic_solubility
Trypanosoma cruzi [13] = assay: Antitrypanosomal activity against trypomastigotes of Trypanosoma cruzi Tulahuen infected in Swiss mouse model of chagas disease assessed as level of parasite in blood at 20 mg/kg, po qd for 20 days measured after 30 day; type: functional, organism-based; parameters: dose 20 mg/kg
Summary of the method: (§3)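 Female Swiss mice infected ip with Tulahuén parasites; oral gavage dosing in HPMC vehicle, daily from day 8 post-infection. Dosing is followed by 10 days without compound. If blood is then parasite-free, mice receive cyclophosphamide ip 50 mg/kg/day, up to three cycles (4 days on, 3 rest). Parasitemia counted in tail-prick blood by hemocytometer.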

Trypanosoma cruzi [14] = assay: Antitrypanosomal activity against trypomastigotes of Trypanosoma cruzi Tulahuen expressing the beta- galactosidase gene infected rat L6 cells after 96 hrs; type: functional, organism-based; conditions: L6, 96 h
Summary of the method: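 Tulahuén trypomastigotes expressing β-galactosidase, maintained by serial passage in L6 cells. L6 cells seeded and left 24 h at 37 °C, 5% CO2, then infected at MOI 3 for 48 h. Compound exposure 96 h, benznidazole control. CPRG with 0.3% Nonidet P-40 added, absorbance at 530 nm after 4−6 h. IC50 taken from % inhibition curve; mean of at least two assays.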

[15] = Plasma concentration in Swiss mouse at 20 mg/kg, po after 1 hr; type: ADME, organism-based; parameters: dose 20 mg/kg, route oral
Summary of the method: (§4)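 Nonfasted male Swiss outbred mice (23.8–39.9 g), fed throughout. Dosed by oral gavage as solution or suspension in aqueous vehicle. Plasma assayed by LC-MS against blank-plasma standards after acetonitrile precipitation; LLOQ 0.001–0.015 μM.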

Trypanosoma cruzi [16] = assay: Antitrypanosomal activity against trypomastigotes of Trypanosoma cruzi Tulahuen infected in Swiss mouse model of chagas disease assessed as decrease in parasite level in blood at 100 mg/kg, ip administered 8 days after post infection qd for 5 days; type: functional; parameters: scale not given: the % may be the effect or the level left; conditions: route intraperitoneal; summary of the method: as §2
Trypanosoma cruzi [17] = assay: Antitrypanosomal activity against trypomastigotes of Trypanosoma cruzi Tulahuen infected in Swiss mouse model of chagas disease assessed as increase of host survival at 100 mg/kg, ip administered 8 days after post infection qd for 5 days; type: functional, organism-based; parameters: dose 100 mg/kg; summary of the method: as §2
CYP3A4/5 [18] = target: T1, CYP3A4/5; assay: Inhibition of […] in human liver microsomes at 20 uM; type: ADME, Microsome
[19] = Plasma concentration in Swiss mouse at 20 mg/kg, po after 8 hrs; type: ADME, organism-based; parameters: dose 20 mg/kg, route oral; summary of the method: as §4
Trypanosoma cruzi [20] = assay: Antitrypanosomal activity against trypomastigotes of Trypanosoma cruzi Tulahuen infected in Swiss mouse model of chagas disease assessed as decrease in parasite level in blood at 50 mg/kg, po administered 8 days after post infection qd for 5 days; type: functional; parameters: scale not given: the % may be the effect or the level left; summary of the method: as §2
Trypanosoma cruzi [21] = assay: Antitrypanosomal activity against trypomastigotes of Trypanosoma cruzi Tulahuen infected in Swiss mouse model of chagas disease assessed as decrease in parasite level in blood at 10 mg/kg, ip administered 8 days after post infection qd for 5 days; type: functional; parameters: scale not given: the % may be the effect or the level left; conditions: route intraperitoneal; summary of the method: as §2
Trypanosoma cruzi [22] = assay: Antitrypanosomal activity against trypomastigotes of Trypanosoma cruzi Tulahuen infected immunosuppressed Swiss mouse assessed as level of parasite in blood at 20 mg/kg, po administered after 2 cycles of immunosuppression qd for 10 days; type: functional, organism-based; parameters: dose 20 mg/kg; summary of the method: as §3
Trypanosoma cruzi [23] = assay: Antitrypanosomal activity against trypomastigotes of Trypanosoma cruzi Tulahuen infected in Swiss mouse model of chagas disease assessed as increase of host survival at 2 mg/kg, po administered 8 days after post infection qd for 5 days; type: functional, organism-based; parameters: dose 2 mg/kg; summary of the method: as §2
[24] = Plasma concentration in Swiss mouse at 50 mg/kg, po after 8 hrs; type: ADME, organism-based; parameters: dose 50 mg/kg, route oral; summary of the method: as §4
[25] = Plasma concentration in Swiss mouse at 50 mg/kg, po after 1 hr; type: ADME, organism-based; parameters: dose 50 mg/kg, route oral; summary of the method: as §4
[26] = Plasma concentration in Swiss mouse at 50 mg/kg, po after 24 hrs; type: ADME, organism-based; parameters: dose 50 mg/kg, route oral; summary of the method: as §4
Trypanosoma cruzi [27] = assay: Antitrypanosomal activity against trypomastigotes of Trypanosoma cruzi Tulahuen infected in Swiss mouse model of chagas disease assessed as decrease in parasite level in blood at 2 mg/kg, po administered 8 days after post infection qd for 5 days; parameters: scale not given: the % may be the effect or the level left
Trypanosoma cruzi [28] = assay: Antitrypanosomal activity against trypomastigotes of Trypanosoma cruzi Tulahuen infected in Swiss mouse model of chagas disease assessed as increase of host survival at 10 mg/kg, po administered 8 days after post infection qd for 5 days; type: functional, organism-based; parameters: dose 10 mg/kg; summary of the method: as §2

**Q.** What does the source list for `N#Cc1ccc(C(O)(c2ccc(C(F)(F)F)cc2)c2cccnc2)cc1` (racemic)?
**A.** Activity (Trypanosoma cruzi [1]): inactive; Activity (Trypanosoma cruzi [2]): Active; Vd [3]: 5.7 L/kg; pIC50 (CYP3A4/5 [4]): 5.12; Activity (Trypanosoma cruzi [5]): Active; half-life [6]: 5.1 h; Activity (Trypanosoma cruzi [7]): >99%; Activity (Trypanosoma cruzi [8]): Active; clearance [9]: 24.4 mL/min/kg; bioavailability [10]: 68.1%; Activity (Trypanosoma cruzi [11]): Active; solubility kinetic [12]: 6.3 µg/mL (≈ 17.8 µM); Activity (Trypanosoma cruzi [13]): Active; pIC50 (Trypanosoma cruzi [14]): 7.92

**Q.** For `OC(c1ccc(Cl)cc1)(c1cncnc1)c1ccccc1Cl` (stereo not given) [FENARIMOL], which concentration at 1 h [15] is on record?
**A.** 2.1 µM

**Q.** And the Activity (Trypanosoma cruzi [16])?
**A.** 80%

**Q.** What about the Activity (Trypanosoma cruzi [17]) of the same compound?
**A.** Active

**Q.** What about the inhibition at 20 µM (CYP3A4/5 [18]) of the same compound?
**A.** 66%

**Q.** What about the concentration at 8 h [19] of the same compound?
**A.** 0.08 µM

**Q.** What about the pIC50 (Trypanosoma cruzi [14]) of the same compound?
**A.** 6.46

**Q.** For `CC[C@@H]([C@H](C)O)n1ncn(-c2ccc(N3CCN(c4ccc(OC[C@@H]5CO[C@@](Cn6cncn6)(c6ccc(F)cc6F)C5)cc4)CC3)cc2)c1=O` [POSACONAZOLE], which concentration at 1 h [15] is on record?
**A.** 6.3 µM

**Q.** And the Activity (Trypanosoma cruzi [20])?
**A.** 100%

**Q.** What about the Activity (Trypanosoma cruzi [21]) of the same compound?
**A.** 100%

**Q.** And the Activity (Trypanosoma cruzi [7])?
**A.** >99%

**Q.** And the Activity (Trypanosoma cruzi [22])?
**A.** inactive

**Q.** What about the inhibition at 20 µM (CYP3A4/5 [18]) of the same compound?
**A.** 98%

**Q.** What about the concentration at 8 h [19] of the same compound?
**A.** 13.6 µM

**Q.** And the Activity (Trypanosoma cruzi [23])?
**A.** Active

**Q.** What about the concentration at 8 h [24] of the same compound?
**A.** 11.1 µM

**Q.** What about the solubility kinetic [12] of the same compound?
**A.** 3.1 µg/mL (≈ 4.42 µM)

**Q.** And the Activity (Trypanosoma cruzi [13])?
**A.** Active

**Q.** What about the concentration at 1 h [25] of the same compound?
**A.** 6.4 µM

**Q.** What about the concentration at 24 h [26] of the same compound?
**A.** 3.8 µM

**Q.** What about the Activity (Trypanosoma cruzi [27]) of the same compound?
**A.** 100%

**Q.** What about the Activity (Trypanosoma cruzi [28]) of the same compound?
**A.** Active
